Experimental data as given in ChEMBL document CHEMBL1147433, “Design of small molecule ketoamide-based inhibitors of cathepsin K” (Bioorg Med Chem Lett, 2004).
Blank lines part the entries; values can stand above or below the compound they belong to.

Key:
Cathepsin K [1] = target: T1, Cathepsin K (Homo sapiens, UniProt P43235); experiment: Inhibitory activity against human cathepsin K
T1 sequence (P43235 whole entry): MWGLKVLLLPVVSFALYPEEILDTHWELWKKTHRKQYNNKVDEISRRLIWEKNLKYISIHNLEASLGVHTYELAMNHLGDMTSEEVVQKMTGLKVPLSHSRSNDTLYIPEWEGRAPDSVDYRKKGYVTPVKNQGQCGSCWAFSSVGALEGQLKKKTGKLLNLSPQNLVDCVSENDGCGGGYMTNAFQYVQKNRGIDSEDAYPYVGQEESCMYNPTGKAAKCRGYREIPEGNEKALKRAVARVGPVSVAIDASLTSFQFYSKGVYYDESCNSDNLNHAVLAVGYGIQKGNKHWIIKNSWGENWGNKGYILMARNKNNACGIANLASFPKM
Outline: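 Recombinant human cathepsin K activity was measured by fluorescence with Cbz-Phe-Arg-AMC as the substrate, in 100 mM NaOAc, 10 mM DTT and 120 mM NaCl at pH 5.5. IC50 values are the mean of two or three inhibition assays. Individual data points within each experiment fell within a 3-fold range of each other.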

[2] = Vss in rat; type: ADME, organism-based; conditions: in vivo, read-out: Vss
[3] = Clearance in rat; type: ADME, organism-based; conditions: in vivo, read-out: Clearance (C1)
[4] = PAPP (membrane permeability) in dog kidney cell monolayer assay; type: ADME, Canis lupus familiaris; conditions: read-out: Activity
Cathepsin K [5] = target: T2, Cathepsin K (Rattus norvegicus, UniProt O35186); experiment: Inhibitory activity against rat cathepsin K
T2 sequence (O35186 whole entry): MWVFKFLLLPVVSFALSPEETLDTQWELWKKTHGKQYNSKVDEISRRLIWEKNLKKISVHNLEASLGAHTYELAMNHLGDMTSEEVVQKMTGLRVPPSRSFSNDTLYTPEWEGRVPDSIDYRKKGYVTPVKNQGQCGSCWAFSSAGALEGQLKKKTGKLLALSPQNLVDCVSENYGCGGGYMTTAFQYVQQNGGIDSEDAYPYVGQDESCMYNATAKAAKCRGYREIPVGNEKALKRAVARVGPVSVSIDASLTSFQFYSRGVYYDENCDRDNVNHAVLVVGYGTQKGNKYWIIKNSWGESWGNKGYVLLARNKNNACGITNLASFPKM

[6] = Half-life in rat; type: ADME, organism-based; conditions: in vivo
[7] = Oral bioavailability in rat; type: ADME, organism-based; conditions: in vivo

Compound: CCCC[C@H](NC(=O)OC(C)(C)C)C(=O)C(=O)NC
IC50 (Cathepsin K [1]): 21000 nM

Compound: CCCC[C@H](NC(=O)OC(C)(C)C)C(=O)C(=O)NCCc1ccccc1
IC50 (Cathepsin K [1]): 5000 nM

Compound: CCCC[C@H](NC(=O)OC(C)(C)C)C(=O)C(=O)N(C)[C@H](C)c1ccccc1
IC50 (Cathepsin K [1]): > 100000 nM

Compound: CCCC[C@H](NC(=O)OC(C)(C)C)C(=O)C(=O)Nc1ccccc1
IC50 (Cathepsin K [1]): 6300 nM

Compound: CCCC[C@H](NC(=O)OC(C(C)C)C(C)C)C(=O)C(=O)N[C@H](C)c1ccccc1
Vd [2]: 1.9 L/kg
clearance [3]: 8.7 mL/min/kg
Papp [4]: 5.7 ×10⁻⁶ cm/s
IC50 (Cathepsin K [5]): 20 nM
half-life [6]: 4.83 h
bioavailability [7]: 3%

Compound: CCCC[C@H](NC(=O)OC(C)(C)C)C(=O)C(=O)NC(C)C
IC50 (Cathepsin K [1]): 9100 nM

Compound: CCCC[C@H](NC(=O)OC(C)(C)C)C(=O)C(=O)NCc1cccs1
IC50 (Cathepsin K [1]): 3400 nM

Compound: CCCC[C@H](NC(=O)OC(C)(C)C)C(=O)C(N)=O
IC50 (Cathepsin K [1]): 5900 nM

Compound: CCCC[C@H](NC(=O)OC(C)(C)C)C(=O)C(=O)NCC
IC50 (Cathepsin K [1]): 18000 nM

Compound: CCCC[C@H](NC(=O)OC(C)(C)C)C(=O)C(=O)NC(C)(C)C
IC50 (Cathepsin K [1]): > 100000 nM

Compound: CCCC[C@H](NC(=O)OC(C)(C)C)C(=O)C(=O)N[C@@H](C)c1ccccc1
IC50 (Cathepsin K [1]): 4200 nM

Second part, the compound after the results:

IC50 (Cathepsin K [1]): 69 nM
Compound: CCCC[C@H](NC(=O)OC(CC(C)C)CC(C)C)C(=O)C(=O)N[C@H](C)c1ccccc1

IC50 (Cathepsin K [1]): 0.79 nM
Compound: CCCC[C@H](NC(=O)O[C@H](CCCc1ccccc1)C(C)(C)C)C(=O)C(=O)N[C@H](C)c1ccccc1

IC50 (Cathepsin K [1]): 2900 nM
Compound: CCCC[C@H](NC(=O)OC(C)(C)C)C(=O)C(=O)NCc1ccccc1

IC50 (Cathepsin K [1]): 1200 nM
Compound: CCCC[C@H](NC(=O)OC(C)(C)C)C(=O)C(=O)N[C@H](C)c1ccccc1

IC50 (Cathepsin K [1]): 6.3 nM
Compound: CCCC[C@H](NC(=O)OC(C1CCCC1)C1CCCC1)C(=O)C(=O)N[C@H](C)c1ccccc1

IC50 (Cathepsin K [1]): 1.1 nM
Compound: CCCC[C@H](NC(=O)O[C@H](CCc1ccccc1)C(C)(C)C)C(=O)C(=O)N[C@H](C)c1ccccc1

IC50 (Cathepsin K [1]): 20 nM
Compound: CCCC[C@H](NC(=O)OC(C)C(C)(C)C)C(=O)C(=O)N[C@H](C)c1ccccc1 (some centres undefined)

IC50 (Cathepsin K [1]): 1400 nM
Compound: CCCC[C@H](NC(=O)O[C@@H](CCCc1ccccc1)C(C)(C)C)C(=O)C(=O)N[C@H](C)c1ccccc1

IC50 (Cathepsin K [1]): 0.71 nM
Compound: CCCC[C@H](NC(=O)OC(C(C)(C)C)C(C)(C)C)C(=O)C(=O)N[C@H](C)c1ccccc1

IC50 (Cathepsin K [1]): 32 nM
Compound: CCCC[C@H](NC(=O)OC(CCC)CCC)C(=O)C(=O)N[C@H](C)c1ccccc1

IC50 (Cathepsin K [1]): 912 nM
Compound: CCCC[C@H](NC(=O)O[C@@H](CCc1ccccc1)C(C)(C)C)C(=O)C(=O)N[C@H](C)c1ccccc1

IC50 (Cathepsin K [1]): 76 nM
Compound: CCCC[C@H](NC(=O)OC(CC)CC)C(=O)C(=O)N[C@H](C)c1ccccc1

IC50 (Cathepsin K [1]): 34 nM
Compound: CCCC[C@H](NC(=O)OCC(C)(C)C)C(=O)C(=O)N[C@H](C)c1ccccc1
